Assay results as given in ChEMBL document CHEMBL1129266, “Synthesis and biological activity of NK-1 selective, N-backbone cyclic analogs of the C-terminal hexapeptide of substance P” (J Med Chem, 1996).
Starred links: 1 amine or outer side, 2 acyl side, 3 side chain; linkers in the order of their positions; H or OH if unused. Positions of bridges follow the written chain, without caps; N, C: chain ends. Non-standard residues stand in square brackets, D forms with d. Residues, ends and D or L forms follow the SMILES beside them. *: point of attachment. N(6-aminohexyl)Gly = O=C(CN(CCCCCCN[*:3])[*:1])[*:2]; NGly(3-aminopropyl) = O=C(CN(CCCN[*:3])[*:1])[*:2]; N(2-Aminoethyl)Gly = O=C(CN(CCN[*:3])[*:1])[*:2]; Adipoyl = O=C(CCCCC(=O)[*:2])[*:1]; Glutaryl = O=C(CCCC(=O)[*:2])[*:1]; X2 = CC(=O)NCCCN(CC(=O)[*:2])[*:1]; Gly(N(CH2)3NH2) = NCCCNCC(=O)O; Suc = O=C(CCC(=O)[*:2])[*:1]; X1 = CNC(=O)CCCCC(=O)*

What was measured:
Substance-P receptor = Substance-P receptor (Cavia porcellus, UniProt P30547); experiment: Effective concentration to activate Tachykinin receptor 1 in guinea pig ileum(GPI); format: tissue-based
Chain of Substance-P receptor (P30547 whole entry): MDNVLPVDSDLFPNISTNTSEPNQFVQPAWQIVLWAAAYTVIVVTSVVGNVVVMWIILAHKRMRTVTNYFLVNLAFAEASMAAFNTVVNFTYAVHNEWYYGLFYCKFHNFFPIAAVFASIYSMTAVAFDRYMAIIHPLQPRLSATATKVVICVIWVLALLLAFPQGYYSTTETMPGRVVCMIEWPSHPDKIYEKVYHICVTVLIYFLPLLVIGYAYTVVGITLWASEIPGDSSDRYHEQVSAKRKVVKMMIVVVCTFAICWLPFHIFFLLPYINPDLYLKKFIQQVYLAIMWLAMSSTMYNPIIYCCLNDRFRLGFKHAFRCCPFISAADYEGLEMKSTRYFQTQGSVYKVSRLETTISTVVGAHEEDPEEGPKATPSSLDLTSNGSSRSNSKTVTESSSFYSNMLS

Substance-K receptor [1] = biological target: T1, Substance-K receptor (Rattus norvegicus, UniProt P16610); experiment: Effective concentration to activate Tachykinin receptor 2 in rat vas deferens (RVD)
T1 sequence (P16610 whole entry): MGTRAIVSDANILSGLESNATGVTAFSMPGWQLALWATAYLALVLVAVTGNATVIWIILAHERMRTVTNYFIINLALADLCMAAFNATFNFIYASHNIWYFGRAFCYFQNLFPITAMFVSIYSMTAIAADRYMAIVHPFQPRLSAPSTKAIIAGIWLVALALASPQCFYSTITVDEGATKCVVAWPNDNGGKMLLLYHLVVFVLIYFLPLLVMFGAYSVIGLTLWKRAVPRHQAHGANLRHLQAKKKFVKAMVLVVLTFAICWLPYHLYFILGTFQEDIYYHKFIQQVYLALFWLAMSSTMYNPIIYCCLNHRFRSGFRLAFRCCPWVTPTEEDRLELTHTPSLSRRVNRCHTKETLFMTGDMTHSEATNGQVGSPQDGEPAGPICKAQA

Neuromedin-K receptor [2] = biological target: T2, Neuromedin-K receptor (Rattus norvegicus, UniProt P16177); experiment: Effective concentration to activate Tachykinin receptor 3 in rat portal vein (RPV)
T2 sequence (P16177 whole entry): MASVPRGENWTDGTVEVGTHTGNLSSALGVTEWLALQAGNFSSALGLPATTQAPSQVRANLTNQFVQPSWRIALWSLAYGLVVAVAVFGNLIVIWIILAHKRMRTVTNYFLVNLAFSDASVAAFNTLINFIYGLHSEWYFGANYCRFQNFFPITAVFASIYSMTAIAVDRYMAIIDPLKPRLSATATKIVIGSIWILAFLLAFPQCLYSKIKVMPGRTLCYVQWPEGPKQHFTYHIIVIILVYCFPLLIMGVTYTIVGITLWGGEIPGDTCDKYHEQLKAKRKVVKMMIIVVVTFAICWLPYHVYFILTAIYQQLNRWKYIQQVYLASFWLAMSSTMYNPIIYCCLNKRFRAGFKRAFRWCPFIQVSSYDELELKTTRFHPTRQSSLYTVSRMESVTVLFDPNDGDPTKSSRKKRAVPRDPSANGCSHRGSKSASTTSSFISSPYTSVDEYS
Summary of the method: (§1)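 Portal vein from rat killed by decapitation, mounted in a bath at 37 °C under about 0.5 g tension and equilibrated for 1 h. Peptides were then added at 20 min intervals to avoid receptor desensitization, and contractile responses were recorded.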

Neuromedin-K receptor [3] = biological target: T2, Neuromedin-K receptor; experiment: Effective concentration to activate Tachykinin receptor 3 in rat portal vein(RPV).; summary of the method: as §1
Substance-K receptor [4] = biological target: T1, Substance-K receptor; experiment: Effective concentration to activate Tachykinin receptor 2 in rat vas deferens(RVD)

Compound	EC50 (Substance-P receptor) [nM]	EC50 (Substance-K receptor [1]) [nM]	EC50 (Neuromedin-K receptor [2]) [nM]	EC50 (Neuromedin-K receptor [3]) [nM]	EC50 (Substance-K receptor [4]) [nM]
CSCC[C@H](NC(=O)[C@H](CC(C)C)NC(=O)CN(CCCN)C(=O)[C@H](Cc1ccccc1)NC(=O)[C@H](Cc1ccccc1)NC(=O)[C@H](CCCNC(=N)N)NC(C)=O)C(N)=O (Ac-RFF[Gly(N(CH2)3NH2)]LM-NH2)	300	> 100000	2000		
CSCC[C@H](NC(=O)[C@H](CC(C)C)NC(=O)CN1CCCCCCNC(=O)CCCC(=O)N[C@@H](CCCN=C(N)N)C(=O)N[C@@H](Cc2ccccc2)C(=O)N[C@@H](Cc2ccccc2)C1=O)C(N)=O (RFF[N(6-aminohexyl)Gly]LM-NH2; linker N-4 via Glutaryl)	60	> 50000	1000		
CSCC[C@H](NC(=O)[C@H](CC(C)C)NC(=O)CN1CCCCCCNC(=O)CCC(=O)N[C@@H](CCCN=C(N)N)C(=O)N[C@@H](Cc2ccccc2)C(=O)N[C@@H](Cc2ccccc2)C1=O)C(N)=O (RFF[N(6-aminohexyl)Gly]LM-NH2; linker N-4 via Suc)	160	> 50000	1000		
CSCC[C@H](NC(=O)[C@H](CC(C)C)NC(=O)CN1CCCNC(=O)CCCCC(=O)N[C@@H](CCCN=C(N)N)C(=O)N[C@@H](Cc2ccccc2)C(=O)N[C@@H](Cc2ccccc2)C1=O)C(N)=O (RFF[NGly(3-aminopropyl)]LM-NH2; linker N-4 via Adipoyl)	5	> 200000	> 10000		
CSCC[C@H](NC(=O)[C@H](CC(C)C)NC(=O)CN1CCCNC(=O)CCCC(=O)N[C@@H](CCCN=C(N)N)C(=O)N[C@@H](Cc2ccccc2)C(=O)N[C@@H](Cc2ccccc2)C1=O)C(N)=O (RFF[NGly(3-aminopropyl)]LM-NH2; linker N-4 via Glutaryl)	11	> 50000	> 10000		
CSCC[C@H](NC(=O)[C@H](CC(C)C)NC(=O)CNC(=O)[C@H](Cc1ccccc1)N(C)C(=O)[C@H](Cc1ccccc1)NC(=O)[C@H](CC(=O)O)NC(=O)CCC(=O)O)C(N)=O [SENKTIDE]	35000	> 200000			
Ac-RFFPLM-NH2	3	> 200000		> 50000	

More lines, now with the values ahead:

EC50 (Substance-P receptor) [nM]	EC50 (Substance-K receptor [1]) [nM]	EC50 (Neuromedin-K receptor [2]) [nM]	EC50 (Neuromedin-K receptor [3]) [nM]	EC50 (Substance-K receptor [4]) [nM]	Compound
> 10000	> 50000	> 10000			CSCC[C@H](NC(=O)[C@H](CC(C)C)NC(=O)CN1CCNC(=O)CCC(=O)NCC(=O)N[C@@H](CCCN=C(N)N)C(=O)N[C@@H](Cc2ccccc2)C(=O)N[C@@H](Cc2ccccc2)C1=O)C(N)=O (GRFF[N(2-Aminoethyl)Gly]LM-NH2; linker N-5 via Suc)
4000	> 50000	> 10000			CSCC[C@H](NC(=O)[C@H](CC(C)C)NC(=O)CN1CCNC(=O)CCC(=O)N[C@@H](CCCNC(=N)N)C(=O)N[C@@H](Cc2ccccc2)C(=O)N[C@@H](Cc2ccccc2)C1=O)C(N)=O (RFF[N(2-Aminoethyl)Gly]LM-NH2; linker N-4 via Suc)
180	> 50000	> 10000			CSCC[C@H](NC(=O)[C@H](CC(C)C)NC(=O)CN1CCCNC(=O)CCC(=O)N[C@@H](CCCN=C(N)N)C(=O)N[C@@H](Cc2ccccc2)C(=O)N[C@@H](Cc2ccccc2)C1=O)C(N)=O (RFF[NGly(3-aminopropyl)]LM-NH2; linker N-4 via Suc)
400			2000	> 100000	CNC(=O)CCCCC(=O)N[C@@H](CCCNC(=N)N)C(=O)N[C@@H](Cc1ccccc1)C(=O)N[C@@H](Cc1ccccc1)C(=O)N(CCCNC(C)=O)CC(=O)N[C@@H](CC(C)C)C(=O)N[C@@H](CCSC)C(N)=O (X1-RFF[X2]LM-NH2)
